A short description of data set [1]: Selectivity index, ratio of CC50 for human MT4 cells to EC50 for HIV-1 3B infected in human MT4 cells. The format is toxicity, cell-based. The conditions noted are these: uninfected and infected with HIV-1 3B, read-out: Ratio CC50/EC50. The method, boiled down: (§1)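 Selectivity index calculated as CC50 divided by EC50. Both values come from MTT readings taken 5 days after infection, on mock-infected and virus-infected MT-4 cells run in parallel.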

Data set [2] deals with Human immunodeficiency virus 2. Kind of data set: Antiviral activity against HIV-2 ROD infected in human MT4 cells assessed as inhibition of virus-induced syncytium formation after 5 days by MTT assay. The format is functional, organism-based. The conditions noted are these: Human immunodeficiency virus 2, ISOLATE ROD, MT4, 120 h. The method, boiled down:
(§2)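 MT-4 cells (exponentially growing, spun 5 min at 1000 rpm, resuspended at 6 × 10⁵ cells/mL) infected with HIV-1 IIIB or HIV-2 ROD at 100–300 CCID50. Compounds added at infection in triplicate wells as serial fivefold dilutions, with untreated infected and mock-infected controls. Viability read by MTT at 540 and 690 nm after 5 days, from the median OD of three wells.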

Data set [3] relates to Human immunodeficiency virus 1. Description: Antiviral activity against HIV-1 3B harboring RT Y188L mutant infected in human MT4 cells assessed as inhibition of virus-induced syncytium formation after 5 days by MTT assay. The class given is functional, organism-based. The method, boiled down:
(§3)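 Exponentially growing MT-4 cells, pelleted and resuspended at 6 × 10⁵ cells/mL, were infected with virus stock at 100-300 CCID50. Test compounds were added at infection as serial fivefold dilutions, in triplicate wells. After 5 days, viability was read by MTT reduction at 540 and 690 nm using the median OD of three wells.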
(Formazan colour is commonly taken as a measure of viable cells.)

The nature of data set [4]: Selectivity index, ratio of CC50 for human MT4 cells to EC50 for HIV-2 ROD infected in human MT4 cells. The class given is toxicity, cell-based. The conditions noted are these: uninfected and infected with HIV-2 ROD, read-out: Ratio CC50/EC50. The method, boiled down: as §1
Data set [5] concerns the target Human immunodeficiency virus type 1 reverse transcriptase (Human immunodeficiency virus 1, UniProt Q72547). Description: Inhibition of HIV-1 reverse transcriptase assessed as inhibition of biotin-dUTP incorporation […] by colorimetry. The method, boiled down: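 Purified recombinant HIV-1 RT with a […] template primer. Read-out is colorimetric detection of biotin-dUTP incorporated into the homopolymer template primer, with nucleotides linked to the microtiter plate.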

Data set [6] deals with Human immunodeficiency virus 1. Description: Antiviral activity against HIV-1 3B infected in human MT4 cells assessed as inhibition of virus-induced syncytium formation after 5 days by MTT assay. The class given is functional, organism-based. The conditions noted are these: Human immunodeficiency virus 1, 3B, MT4, 120 h. The method, boiled down:
as §2

The test system of data set [7] is Human immunodeficiency virus 1. Kind of data set: Antiviral activity against HIV-1 3B harboring RT Y181C mutant infected in human MT4 cells assessed as inhibition of virus-induced syncytium formation after 5 days by MTT assay. The format is functional, organism-based. The method, boiled down: as §3
Data set [8] can be described thus: Cytotoxicity against human MT4 cells assessed as cell viability after 5 days by MTT assay. The class given is cell-based. The method, boiled down: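 MT-4 cells at 6 × 10⁵ cells/mL, mock-infected with culture medium and run in parallel with the antiviral plates. Test compounds given as serial fivefold dilutions in triplicate wells. After 5 days viability read by MTT reduction to formazan at 540 and 690 nm, using the median OD of three wells.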

The test system of data set [9] is Human immunodeficiency virus 1. Kind of data set: Antiviral activity against HIV-1 3B harboring RT K103N and Y181C mutant infected in human MT4 cells assessed as inhibition of virus-induced syncytium formation after 5 days by MTT assay. The format is functional, organism-based. The method, boiled down:
as §3

Data set [10] deals with Human immunodeficiency virus 1. Description: Antiviral activity against HIV-1 3B harboring RT F227L and V106A mutant infected in human MT4 cells assessed as inhibition of virus-induced syncytium formation after 5 days by MTT assay. The class given is functional, organism-based. The method, boiled down:
as §3

Data set [11] concerns Human immunodeficiency virus 1. Description: Antiviral activity against HIV-1 3B harboring RT K103N mutant infected in human MT4 cells assessed as inhibition of virus-induced syncytium formation after 5 days by MTT assay. The class given is functional, organism-based. The following applies: Human immunodeficiency virus 1, 3B, MT4, 120 h. The method, boiled down:
as §3

Data set [12] has as its system Human immunodeficiency virus 1. Description: Ratio of EC50 for HIV-1 3B harboring RT L100I mutant infected in human MT4 cells to EC50 for wild type HIV-1 3B infected in human MT4 cells. The format is functional. The method, boiled down: (§4)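 Fold resistance is the EC50 against the drug-resistant strain divided by the EC50 against wild-type HIV-1 IIIB. Both values come from the same MT-4 assay: 5-day infection, MTT viability read-out, and serial fivefold compound dilutions in triplicate wells.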

Data set [13] has as its system Human immunodeficiency virus 1. Kind of data set: Antiviral activity against HIV-1 3B harboring RT E138K mutant infected in human MT4 cells assessed as inhibition of virus-induced syncytium formation after 5 days by MTT assay. The class given is functional, organism-based. The conditions noted are these: Human immunodeficiency virus 1, 3B, MT4, 120 h. The method, boiled down:
as §3

Data set [14] has as its system Human immunodeficiency virus 1. Description: Ratio of EC50 for HIV-1 3B harboring RT E138K mutant infected in human MT4 cells to EC50 for wild type HIV-1 3B infected in human MT4 cells. The class given is functional. The method, boiled down: as §4
The test system of data set [15] is Human immunodeficiency virus 1. Kind of data set: Ratio of EC50 for HIV-1 3B harboring RT K103N mutant infected in human MT4 cells to EC50 for wild type HIV-1 3B infected in human MT4 cells. The format is functional. The method, boiled down: as §4
For data set [16], the system named is Human immunodeficiency virus 1. Kind of data set: Antiviral activity against HIV-1 3B harboring RT L100I mutant infected in human MT4 cells assessed as inhibition of virus-induced syncytium formation after 5 days by MTT assay. The format is functional, organism-based. The following applies: Human immunodeficiency virus 1, 3B, MT4, 120 h. The method, boiled down: as §3

Active and inactive are the calls of the source. No cut-off for these calls is given here.

The values that follow come from ChEMBL document CHEMBL1828518, “Arylazolylthioacetanilide. Part 8: Design, synthesis and biological evaluation of novel 2-(2-(2,4-dichlorophenyl)-2H-1,2,4-triazol-3-ylthio)-N-arylacetamides as potent HIV-1 inhibitors” (Eur J Med Chem, 2011).

Consider `CCOC(=O)c1ccc(NC(=O)CSc2ncnn2-c2ccc(Cl)cc2Cl)c(Br)c1`, for which the selectivity ratio in data set [1] is 7; in [4], under 1. The EC50 is over 33.1 µM in data set [2]; 4.68 µM in data set [6]; 9.54 µM in data set [11]; over 38.7 µM in [13]; 10.8 µM in data set [16]. In addition, the inhibition entry in data set [3], in data set [7], in data set [9] and in data set [10] was “inactive” each time. The IC50 in [5] was 297 µM. Moreover, the CC50 at 120 h in [8] is 33.1 µM. For the same compound, the “Ratio EC50” value in data set [12] was 1.9; in data set [14] it was over 6.7; in data set [15], 1.6.

`O=C(CSc1ncnn1-c1ccc(Cl)cc1Cl)Nc1ccccc1[N+](=O)[O-]`: the selectivity ratio in data set [1] is 67; in [4], under 1. For the same compound, the EC50 in data set [2] was over 187 µM; in data set [6], 2.78 µM; in data set [11], 7.42 µM; in data set [13], 9.45 µM; in [16] it was 8.51 µM. The inhibition result in data set [3], in data set [7], in data set [9] and in [10] was “inactive” in each case. For the same compound, in [5], the IC50 was over 471 µM. The CC50 at 120 h in data set [8] came to 187 µM. In addition, the “Ratio EC50” value in data set [12] was 2.1; in [14] it was 2.3; in [15], 1.8.

Take `COC(=O)c1ccc(NC(=O)CSc2ncnn2-c2ccc(Cl)cc2Cl)c(Br)c1`: the selectivity ratio in data set [1] is 14; in data set [4], under 1. Also, the EC50 was over 59.3 µM in [2]; 4.13 µM in [6]; 7.73 µM in [11]; at least 15.2 µM in data set [13]; 6.95 µM in data set [16]. Besides, the inhibition entry in data set [3], in data set [7], in data set [9] and in [10] was “inactive” in each case. In [5], the IC50 came out at 385 µM. In addition, the CC50 at 120 h in [8] was found to be 59.3 µM. The “Ratio EC50” value was 2 in data set [12], “>=4.3” in data set [14] and 2.2 in data set [15].

For the compound `O=C(CSc1ncnn1-c1ccc(Cl)cc1Cl)Nc1ccccc1Br`, the selectivity ratio in [1] is 20; in data set [4], under 1. For the same compound, the EC50 in data set [2] is over 95.1 µM; in data set [6], 4.85 µM; in data set [11], 8.36 µM; in [13], 28.2 µM; in [16], 25.7 µM. The inhibition entry in data set [3], in data set [7], in [9] and in [10] was “inactive” each time. Also, in [8], the CC50 at 120 h stood at 95.1 µM. Further, the “Ratio EC50” value in data set [12] is reported as 6; in data set [14], 6.6; in data set [15], 1.9.

As a reminder, the EC50 is the concentration needed to bring the measured effect to its halfway point. Broadly, the IC50 is the concentration needed to halve the response being measured. Broadly, the CC50 is the concentration giving 50% cytotoxicity.
